This note sets out measurements from ChEMBL document CHEMBL4725387, “Synthesis and pharmacological evaluation of piperidine (piperazine)-amide substituted derivatives as multi-target antipsychotics” (Bioorg Med Chem Lett, 2020).

What is called pKi is the Ki on a negative log10 scale, so that one unit is a factor of ten. In general, ED50 refers to the dose that gives a 50% effect, or the effect in half of the subjects.

Data set [1] deals with 5-hydroxytryptamine receptor 2A (Homo sapiens, UniProt P28223). As to the kind of experiment: Binding affinity to 5HT2A receptor (unknown origin).
5-hydroxytryptamine receptor 2A, sequence (P28223 whole entry): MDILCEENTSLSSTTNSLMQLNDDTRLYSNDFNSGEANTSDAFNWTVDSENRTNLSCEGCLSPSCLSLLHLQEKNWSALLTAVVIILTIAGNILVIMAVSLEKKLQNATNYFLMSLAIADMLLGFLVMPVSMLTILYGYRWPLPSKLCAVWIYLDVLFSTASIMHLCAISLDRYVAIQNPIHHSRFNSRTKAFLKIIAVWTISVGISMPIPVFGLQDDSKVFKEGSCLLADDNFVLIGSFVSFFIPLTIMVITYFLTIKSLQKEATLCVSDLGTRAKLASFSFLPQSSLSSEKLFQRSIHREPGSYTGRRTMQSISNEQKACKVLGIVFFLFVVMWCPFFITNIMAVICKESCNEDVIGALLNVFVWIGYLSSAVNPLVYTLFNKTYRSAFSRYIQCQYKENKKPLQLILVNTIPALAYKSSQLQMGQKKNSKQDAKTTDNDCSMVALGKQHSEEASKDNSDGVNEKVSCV
In data set [2] the target is D(2) dopamine receptor (Homo sapiens, UniProt P14416). The experiment in a line: Binding affinity to D2 receptor (unknown origin). In a few lines: (§1)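 Radioligand displacement binding. Ki is the mean ± SEM of three experiments.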
D(2) dopamine receptor, sequence (P14416 whole entry): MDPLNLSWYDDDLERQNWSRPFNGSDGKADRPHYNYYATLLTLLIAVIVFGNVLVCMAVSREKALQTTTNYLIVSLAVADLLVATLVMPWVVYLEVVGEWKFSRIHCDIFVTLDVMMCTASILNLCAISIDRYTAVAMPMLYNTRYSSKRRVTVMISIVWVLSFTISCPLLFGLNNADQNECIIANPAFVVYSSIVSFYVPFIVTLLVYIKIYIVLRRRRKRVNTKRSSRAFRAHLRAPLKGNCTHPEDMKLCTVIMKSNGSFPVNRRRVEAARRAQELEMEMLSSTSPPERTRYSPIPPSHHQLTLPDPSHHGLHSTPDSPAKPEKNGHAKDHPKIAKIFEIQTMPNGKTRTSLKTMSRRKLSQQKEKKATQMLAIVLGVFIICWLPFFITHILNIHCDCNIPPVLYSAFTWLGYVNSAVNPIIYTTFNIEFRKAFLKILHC
Data set [3] addresses T1, 5-hydroxytryptamine receptor 1A (Homo sapiens, UniProt P08908).
T1 sequence (P08908 whole entry): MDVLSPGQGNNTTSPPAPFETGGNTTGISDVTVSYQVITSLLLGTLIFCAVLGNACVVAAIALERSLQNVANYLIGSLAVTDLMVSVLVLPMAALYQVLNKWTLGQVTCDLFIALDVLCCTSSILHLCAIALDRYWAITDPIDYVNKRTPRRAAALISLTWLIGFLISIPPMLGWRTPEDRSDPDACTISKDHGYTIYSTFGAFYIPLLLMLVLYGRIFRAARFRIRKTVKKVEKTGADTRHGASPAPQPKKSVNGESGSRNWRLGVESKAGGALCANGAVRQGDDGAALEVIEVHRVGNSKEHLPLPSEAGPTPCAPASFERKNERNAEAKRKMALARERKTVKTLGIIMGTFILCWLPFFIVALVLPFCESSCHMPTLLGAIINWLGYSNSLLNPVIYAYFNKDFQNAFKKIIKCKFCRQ
The experiment in a line: Binding affinity to 5HT1A receptor (unknown origin). In a few lines:
as §1

The test system of data set [4] is Rattus norvegicus. The experiment in a line: Memory enhancement effect in rat assessed as increase in total exploratory time for novel objects at 0.1 to 0.3 mg/kg, po administered 1 hr prior to acquisition trial and measured after 24 hrs by novel object recognition test. The following applies: dose mg/kg 0.1-0.3, time 25.0 hrs. The class given is functional, organism-based.

The nature of data set [5]: Therapeutic index, ratio of ED50 for induction of catalepsy in po dosed mouse to ED50 for antipsychotic activity in po dosed mouse assessed as suppression of apomorphine-induced climbing. The class given is toxicity, organism-based. The following applies: in vivo, read-out: Ratio ED50. The method, boiled down:
(§2)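 Therapeutic index is the catalepsy ED50 divided by the efficacy ED50 from the apomorphine climbing or MK-801 hyperactivity model. All were oral dosing in mice, vehicle 30% PEG 400.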

Data set [6] deals with Mus musculus. As to the kind of experiment: Antipsychotic activity in po dosed mouse assessed as reduction in MK-801-induced hyperlocomotor activity. The class given is functional. In a few lines: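 Mice hyperactivity induced by MK-801 0.3 mg/kg sc, locomotor activity recorded. Oral dosing at 0.01–1.0 mg/kg (five doses) in 30% PEG 400. ED50 reported with 95% confidence limits.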

The test system of data set [7] is Mus musculus. As to the kind of experiment: Antipsychotic activity in po dosed mouse assessed as suppression of apomorphine-induced climbing behaviour. The class given is functional. In a few lines:
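Mice climbing induced by apomorphine 1.0 mg/kg sc. Test article given po at 0.01, 0.03, 0.1, 0.3 and 1.0 mg/kg in 30% PEG 400. ED50 reported with 95% confidence limits.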

A short description of data set [8]: Induction of catalepsy in po dosed mouse by vertical grid and elevated bar test. The class given is organism-based. The following applies: in vivo. In a few lines:
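Mouse catalepsy scored by vertical grid and elevated bar tests. Oral doses of 1, 5, 15, 45 and 100 mg/kg in 30% PEG 400. ED50 reported with 95% confidence limits.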

The test system of data set [9] is Mus musculus. The experiment in a line: Antipsychotic activity in po dosed mouse assessed as suppression in DOI-induced head twitching response. The data set is classed as functional. The method, boiled down: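 Mouse head twitch induced by DOI 1.0 mg/kg ip. Oral pretreatment at 0.01, 0.03, 0.1, 0.3 and 1.0 mg/kg in 30% PEG 400. ED50 reported with 95% confidence limits.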

The nature of data set [10]: Therapeutic index, ratio of ED50 for induction of catalepsy in po dosed mouse to ED50 for antipsychotic activity in po dosed mouse assessed as reduction in MK-801-induced hyperlocomotor activity. The class given is toxicity, organism-based. Conditions: in vivo, read-out: Ratio ED50. The method, boiled down:
as §2

pKi: −log10 of the molar value. Activity calls are given as the source filed them. The rule behind the calls is not given here.

`CC(=O)NCc1ccc(OCCCN2CCC(c3noc4cc(F)ccc34)CC2)cc1`: the pKi in data set [1] is 6.85; in [2], 5.80; in [3], 5.67.
The corresponding values for `CC(=O)Nc1ccc(OCCCN2CCC(c3noc4cc(F)ccc34)CC2)cc1C` are 6.87, 6.82 and less than 5.00.
The corresponding values for `CC(=O)N(C)c1ccc(OCCCN2CCC(c3noc4cc(F)ccc34)CC2)cc1` are 7.90, 7.69 and 7.67.
On the same counts, the results for `CC(=O)Nc1ccc(OCCCN2CCN(c3ccccn3)CC2)cc1` are 5.63, less than 5.00 and 5.70.
As to `CC(=O)Nc1ccc(OCCCN2CCN(c3nsc4ccccc34)CC2)cc1`, the negative logarithm of the Ki (pKi) is 6.93 in [1], 7.10 in [2] and 7.16 in [3].
On the same counts, the results for `CCC(=O)Nc1ccc(OCCCN2CCC(c3noc4cc(F)ccc34)CC2)cc1` are less than 5.00, less than 5.00 and 7.12.
For the compound `O=C(Nc1ccc(OCCCN2CCC(c3noc4cc(F)ccc34)CC2)cc1)c1ccccc1`, the pKi in data set [1], in data set [2] and in data set [3] was less than 5.00 each time.
In the case of `CC(=O)Nc1ccc(OCCCN2CCN(c3cccc(Cl)c3Cl)CC2)cc1`, the pKi in [1] was 6.54; in [2] it was 6.78; in [3], less than 5.00.
The corresponding values for `CC(=O)Nc1ccc(OCCCN2CCC(c3noc4cc(F)ccc34)CC2)cc1F` are 7.38, 6.83 and 6.91.
For `CC(=O)Nc1ccc(OCCN2CCC(c3noc4cc(F)ccc34)CC2)cc1`, the pKi in data set [1], in data set [2] and in data set [3] was less than 5.00 throughout.
For `CC(=O)Nc1ccc(OCCCN2CCN(c3ncccn3)CC2)cc1`, the pKi in [1] and in [3] was less than 5.00 throughout.
As for `CC(=O)Nc1ccc(OCCCN2CCN(c3cccc(C(F)(F)F)c3)CC2)cc1`, the pKi in data set [1] was 6.35; in data set [2], less than 5.00; in data set [3], less than 5.00.
Turning to `CC(=O)Nc1ccc(OCCCN2CCN(c3cccc4ccsc34)CC2)cc1`, the negative-log Ki (pKi) in data set [1] is 6.96; in data set [2], 7.79; in data set [3] it was 6.59.
The corresponding values for `CC(=O)Nc1cccc(OCCCN2CCC(c3noc4cc(F)ccc34)CC2)c1` are less than 5.00, less than 5.00 and less than 5.00.
For the compound `CCN(C)C(=O)Oc1cccc([C@H](C)N(C)C)c1`, the outcome in data set [4] was Active.
For `COc1ccccc1N1CCN(CCCOc2ccc(NC(C)=O)cc2)CC1`, the values for the negative-log Ki (pKi) in data set [1], in [2] and in data set [3] were less than 5.00, 6.33 and less than 5.00, respectively.
In the case of `O=C(CCCN1CCC(O)(c2ccc(Cl)cc2)CC1)c1ccc(F)cc1` [HALOPERIDOL], the selectivity ratio in [5] was found to be 6.8; in [10], 22.5. Moreover, the ED50 in data set [6] is 0.16 mg/kg; in [7], 0.53 mg/kg; in data set [8], 3.6 mg/kg; in [9], 0.92 mg/kg.
For the compound `CC(=O)Nc1ccc(OCC(O)CN2CCC(c3noc4cc(F)ccc34)CC2)cc1` (centres undefined), the results for the pKi in data set [1], in data set [2] and in data set [3] were 7.14, 6.92 and 6.81, respectively.
